Hits are enriched below; roughly 1.5% of the tested compounds scored in any of these assays.
Statin myotox sup = suppressors of simvastatin-induced myotoxicity in C2C12 myotubes; ATP luminescence, 48 h; scaled: DMSO 0, geranylgeraniol control 100; rescue of ATP level, % at 7.49 µM; 330,000 compounds, 0.78% hits; AID 602340;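 active = mean ATP rescue above about 67%, or every replicate alone reaching that limit, limit read from the data, passing the limit was not always enough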;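 note: myotubes were challenged with 10 µM simvastatin during compound exposure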
Cneo AK release = Cryptococcus neoformans lysis via adenylate kinase release; C. neoformans lysis, adenylate kinase release luminescence, 4 h; normalised: neutral wells 0, clomiphene wells 100; lysis activity, % at 15 µM; 360,000 compounds, 0.2% hits; AID 651654;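 active = mean lysis activity across replicates of at least 80%, whatever share of replicates individually reach that level; inactive = mean lysis activity below 80%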
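Assay system: C. neoformans cells. Amount: yeast cell density of 5 × 10^6 cells/mL. Technique: AK luminescence. Buffer or medium: YPD. Times: static 4 h at 37 °C with compound, 1 h detection. Dosing: single-point compound dose. Read-out: lysis from increased AK signal.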
SUMO Mot1 rescue = SUMOylation pathway inhibition by Mot1-301 growth rescue; growth rescue, % at 18.8 µM; S. cerevisiae Mot1-301 growth rescue, ATP luminescence, 38.5C; percent above DMSO median, 100 means doubled; 320,000 compounds, 1% hits;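 active = every valid replicate shows activation above 250% relative to neutral control wells; inactive = the rest, any valid replicate at or below 250%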;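 note: OY570 slx delta 5 strain wells were the positive control but not used for scaling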
* marks the source's active call; other numbers are inactive results; · = no result given; ! = not active in a repeat.

SMILES	Statin myotox sup	Cneo AK release	SUMO Mot1 rescue
O=C(Cc1ccccc1)N[C@H]1C=C[C@@H](CC(=O)N2CCCCC2)O[C@@H]1CO	4	0	·
COc1ccc(CNC(=O)CN(Cc2ccc(OC)cc2)C(=O)CCC(=O)Nc2nccs2)cc1	-2	2	207
CCC(=O)N1[C@H](C(=O)Nc2ccccc2)[C@@H](CO)[C@@H]2Cn3c(ccc(-c4ccncc4)c3=O)[C@@H]21	-2	99*	·
CC(/C=C\c1cccnc1)=C/C(=O)O	116*!	2	-10
CCC1(C)C2(C#N)C(N)=NC(OC)(OC)C12C#N (centres undefined)	72*	-3	4
Cc1cccc(S(=O)(=O)N2CC[C@@H]3[C@H]2c2cc(C#Cc4cccnc4)ccc2N[C@@H]3CO)c1	-37	-15	·
COc1ccccc1C(=O)N/N=C/c1ccc2c(c1)OCO2	-49	-1	301*
COc1ccc(/C(CC2(O)C(=O)Nc3ccccc32)=N\O)cc1 (centres undefined)	14	0	-2
O=C(O)CCSCCC(=O)O	91*	11	-18
COc1ccc(-n2cc(-c3ccccc3)[nH]c2=S)c(OC)c1	-33	2	-24
COc1ccc(S(=O)(=O)N(C)C[C@H]2OCCCC[C@H](C)Oc3ccc(NC(=O)Nc4c(C)noc4C)cc3C(=O)N([C@H](C)CO)C[C@H]2C)cc1	-13	-3	·
CC1(C)C(=O)Nc2ccccc2N1C(=O)CN1C(=O)c2ccccc2C1=O	·	1	12
C[C@@H](NC(=O)C[C@@H]1C=C[C@@H](NC(=O)C2CCC2)[C@H](CO)O1)c1ccccc1	-2	7	·
CO[C@H]1CN(C)C(=O)c2cc(NS(=O)(=O)CC(F)(F)F)ccc2OC[C@@H](C)N(Cc2cccnc2)C[C@@H]1C	0	88*	·
CCNC(=O)C[C@H]1CC[C@H]2[C@H](COc3ccc(NC(=O)Nc4ccccc4OC)cc3C(=O)N2C)O1	9	-1	·
O=C(C[C@@H]1CC[C@@H]2[C@H](COC[C@H](O)CN2Cc2cccc(C(F)(F)F)c2)O1)NCc1ccccc1	6	97*	·
C[C@H]1CN([C@@H](C)CO)C(=O)c2cc(C#CCN(C)C)cnc2O[C@H]1CN(C)C(=O)c1cccc(F)c1	7	3	·
COC(=O)C[C@H]1CC[C@@H](NC(=O)Nc2ccc(C(F)(F)F)cc2)[C@H](CO)O1	2	-1	·
COC(=O)C[C@H]1C[C@@H]2c3cc(NS(=O)(=O)c4ccc(OC)cc4)ccc3O[C@@H]2[C@@H](CO)O1	-5	-1	·
Cc1nn(-c2ccccc2)c(N)c1C(O)(C(F)(F)F)C(F)(F)F	·	·	23
CC=Cc1ccc2n(c1=O)C[C@H]1[C@H](CO)[C@@H](C(=O)N[C@@H](C)c3ccccc3)[C@@H]2N1CC (mixture of isomers)	-3	-3	·
COc1ccc(-c2[nH]ncc2CNCC(C)(C)N2CCOCC2)cc1F	88*	2	-9
COc1cccc(S(=O)(=O)Nc2ccc3c(c2)[C@H]2C[C@@H](CC(=O)NCC(F)(F)F)O[C@@H](CO)[C@H]2O3)c1	-6	-4	·
C[C@H](O)C#Cc1ccc([C@@H]2[C@H]3CN(CC4CCOCC4)CCCCN3[C@H]2CO)cc1	·	0	·
C[C@@H](NC(=O)[C@H]1[C@H](CO)[C@H]2Cn3c(ccc(C4=CCCCC4)c3=O)[C@@H]1N2)c1ccccc1	-6	0	·
SMILES	Statin myotox sup	Cneo AK release	SUMO Mot1 rescue
CCOc1ccc(CCNC(=O)COC(=O)c2ccc(OC)c(OC)c2OC)cc1OCC	15	-3	6
C[C@H]1CN([C@@H](C)CO)C(=O)c2cc(NC(=O)c3ccncc3)ccc2O[C@@H]1CN(C)Cc1ccc(-c2ccccc2)cc1	26	56	·
CO[C@@H]1CN(C)C(=O)c2ccc(NC(=O)Nc3ccc4c(c3)OCO4)cc2OC[C@@H](C)N(C)C[C@H]1C	-9	-2	·
C[C@H]1CN([C@@H](C)CO)S(=O)(=O)c2ccc(C#Cc3cccc(F)c3)cc2O[C@@H]1CN(C)C(=O)NC1CCCCC1	9	102*	·
CCC(=O)Nc1ccc2c(c1)C(=O)N(C)[C@H]1CC[C@@H](CC(=O)N3CCCCC3)O[C@H]1CO2	2	-4	·
CCCC#Cc1ccc2c(c1)O[C@H](CN(C)C(=O)COC)[C@@H](C)CN([C@@H](C)CO)S2(=O)=O	2	-5	·
COc1ccccc1NC(=O)N[C@H]1CC[C@@H](CCn2cc(-c3ccccc3OC)nn2)O[C@@H]1CO	-4	99*	·
COc1ccc(-c2cc(C3CC3)nc3sc(C#N)c(N)c23)cc1	77*	8	-31
COc1cc(/C=N/O)cc(Cl)c1OC	5	-1	328*
COc1ccc(S(=O)(=O)N2CCN(c3ccc4nnc(-c5ccccc5)n4n3)CC2)cc1	111*	1	5
CCC(=O)N[C@@H]1C=C[C@@H](CC(=O)NCc2ccccc2F)O[C@H]1CO	4	-1	·
C[C@H](CO)N1C[C@H](C)[C@H](CN(C)C(=O)Nc2ccc(F)cc2)Oc2cc(-c3ccc(F)cc3)ccc2S1(=O)=O	-8	·	·
COc1cc(CN2CCCC(CO)(Cc3cccc(Cl)c3)C2)cc(OC)c1O (centres undefined)	1	2	2
